Reference: ChEMBL document CHEMBL1138619, “Autotaxin structure-activity relationships revealed through lysophosphatidylcholine analogs” (Bioorg Med Chem, 2009)

Assays:
Format in all cases: cell-based
Parameters in all cases: scale not given: the % may be the effect or the level left
Autotaxin (Homo sapiens) [1] = target: Autotaxin (Homo sapiens) (UniProt Q13822); test: Activity of human autotaxin in human […] cells assessed as effect on enzyme-mediated of FS3 hydrolysis at 10 uM
Procedure, shortened: (§1)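 ATX source: serum-free conditioned medium from MDA-MB-435 cells (24-30 h), with 20% ethylene glycol added, concentrated ~10-fold and exchanged into 50 mM Tris pH 7.4. Assay: FS-3 substrate 1 μM final, fatty-acid-free BSA 30 μM, Tris pH 8 buffer with Mg2+, Ca2+, K+ and NaCl. Read fluorescence at ex 485/em 538 nm every 5 min. % inhibition vs vehicle at 1 h, after no-medium background subtraction; mean ± SD, ≥3 wells.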

Autotaxin (Homo sapiens) [2] = target: Autotaxin (Homo sapiens) (UniProt Q13822); test: Activity of human autotaxin in human […] cells assessed as effect on enzyme-mediated of FS3 hydrolysis at 1 uM; procedure, shortened: as §1
Autotaxin (Homo sapiens) [3] = target: Autotaxin (Homo sapiens) (UniProt Q13822); test: Activity of human autotaxin in human […] cells assessed as effect on enzyme-mediated of FS3 hydrolysis at 0.1 uM; procedure, shortened: as §1

Row | Compound | Activity (Autotaxin (Homo sapiens) [1]) [%] | Activity (Autotaxin (Homo sapiens) [2]) [%] | Activity (Autotaxin (Homo sapiens) [3]) [%]
1 | CCCCCCCC/C=C\CCCCCCCCOP(=O)(O)OCC[N+](C)(C)C | 79 | 100 | 101
2 | CCCCCCCCCCCCCCCCCCOP(=O)([O-])NCC[N+](C)(C)C | 29 | 74 | 86
3 | CCCCCCCCCCCCCCCCCCOC[C@@H](O)COP(=O)([O-])CCC[N+](C)(C)C | 76 | 89 | 81
4 | CCCCCCCCCCCCCCOP(=O)([O-])NCC[N+](C)(C)C | 75 | 90 | 89
5 | CCCCCCC(=O)OC[C@@H](O)COP(=O)([O-])OCC[N+](C)(C)C | 97 | 100 | 104
6 | CCCCCCCCCCCCCCCCC(=O)OC[C@@H](O)COP(=O)([O-])OCC[N+](C)(C)C | 36 | 89 | 109
7 | CCCCCCCCCCCCCCOC[C@H](O)COP(=O)([O-])CCC[N+](C)(C)C | 80 | 95 | 97
8 | CCCCCCCCCCCCOC[C@H](O)COP(=O)([O-])CCC[N+](C)(C)C | 87 | 95 | 98
9 | CCCCCCCCC/C=C/CCCCCCCC(=O)OC[C@@H](O)COP(=O)(O)O | 2 | 23 | 90
10 | CCCCCCCCCCCCCCCCOP(=O)([O-])CCC[N+](C)(C)C | 91 | 94 | 97
11 | CCCCCCCCCCCCCCOP(=O)([O-])CCC[N+](C)(C)C | 71 | 90 | 94
12 | CCCCCCCCCCCCCCCCCCP(=O)([O-])OCC[N+](C)(C)C | 44 | 96 | 110
13 | CCCCCCCCCCOC[C@H](O)COP(=O)([O-])CCC[N+](C)(C)C | 89 | 96 | 97
14 | CCCCCCCCCCCCC(=O)OC[C@@H](O)COP(=O)([O-])OCC[N+](C)(C)C | 66 | 97 | 102

The remaining lines, values ahead:

Row | Activity (Autotaxin (Homo sapiens) [1]) [%] | Activity (Autotaxin (Homo sapiens) [2]) [%] | Activity (Autotaxin (Homo sapiens) [3]) [%] | Compound
15 | 74 | 89 | 93 | CCCCCCCCC/C=C/CCCCCCCOP(=O)([O-])NCC[N+](C)(C)C
16 | 101 | 81 | 94 | CCCCCCCCC(=O)OC[C@@H](O)COP(=O)([O-])OCC[N+](C)(C)C
17 | 36 | 80 | 72 | CCCCCCCCCCCCCCC(=O)OC[C@@H](O)COP(=O)([O-])OCC[N+](C)(C)C
18 | 68 | 77 | 78 | CCCCCCCCCCCCCCCCCCOC[C@H](O)COP(=O)([O-])CCC[N+](C)(C)C
19 | 49 | 89 | 100 | CCCCCCCCCCCCCCCCCOC[C@@H](O)COP(=O)([O-])OCC[N+](C)(C)C
20 | 92 | 113 | 114 | CCCCCCCCCCCCCCCCOP(=O)([O-])OCC[N+](C)(C)C
21 | 76 | 85 | 98 | CCCCCCCCCCCCCCOC[C@@H](O)COP(=O)([O-])CCC[N+](C)(C)C
22 | 102 | 116 | 114 | CCCCCCCCCCCCCCCCCCOP(=O)([O-])OCC[N+](C)(C)C
23 | 91 | 112 | 110 | CCCCCCCCCCCCCCOP(=O)([O-])OCC[N+](C)(C)C
24 | 89 | 96 | 99 | CCCCCCCCCCCCOC[C@@H](O)COP(=O)([O-])CCC[N+](C)(C)C
25 | 59 | 99 | 111 | CCCCCCCCCCCCCCCCCCC(=O)OC[C@@H](O)COP(=O)([O-])OCC[N+](C)(C)C
26 | 5 | 49 | 74 | CCCCCCCCCCCCCCCCC(=O)OC[C@@H](O)COP(=O)(O)O
27 | 44 | 86 | 92 | CCCCCCCCCCCCCCCCCCCOC[C@@H](O)COP(=O)([O-])OCC[N+](C)(C)C
28 | 72 | 82 | 83 | CCCCCCCCCCCCCCCCOC[C@@H](O)COP(=O)([O-])CCC[N+](C)(C)C
29 | 85 | 101 | 101 | CCCCCCCCCCC(=O)OC[C@@H](O)COP(=O)([O-])OCC[N+](C)(C)C
30 | 103 | 95 | 101 | CCCCCCCCCCOC[C@@H](O)COP(=O)([O-])CCC[N+](C)(C)C
31 | 76 | 86 | 82 | CCCCCCCCCCCCCCCCOC[C@H](O)COP(=O)([O-])CCC[N+](C)(C)C
32 | 77 | 81 | 81 | CCCCCCCCCCCCCCCCOP(=O)([O-])NCC[N+](C)(C)C
33 | 8 | 59 | 105 | CCCCCCCC/C=C\CCCCCCCCOP(=O)([O-])OCC[N+](C)(C)C
34 | 36 | 74 | 89 | CCCCCCCCCCCCCCCCCCC(=O)OC[C@@H](O)COP(=O)(O)O
35 | 17 | 55 | 92 | CCCCCCCCC/C=C/CCCCCCCC(=O)OC[C@@H](O)COP(=O)([O-])OCC[N+](C)(C)C
